The text below walks through data of ChEMBL document CHEMBL4308878, “Discovery of covalent enzyme inhibitors using virtual docking of covalent fragments” (Bioorg Med Chem Lett, 2019).

Structures are written as SMILES. The source made the active and inactive calls. The calls are words filed in the database; no cut-off is given here.

Assay [1] addresses T1, Cathepsin B (Homo sapiens, UniProt P07858). The experiment in a line: Inhibition of cathepsin B (unknown origin) using Z-Arg-Arg-AMC as substrate after 5 mins by fluorimetric method.
Assay [2] addresses T1, Cathepsin B. In words: Inhibition of cathepsin B (unknown origin) assessed as ratio of Kinact to Ki using Z-Arg-Arg-AMC as substrate after 5 mins by fluorimetric method.
Assay [3] concerns the target T2, Procathepsin L (Homo sapiens, UniProt P07711). The experiment in a line: Inhibition of cathepsin L (unknown origin) using Z-Phe-Arg-AMC as substrate after 5 mins by fluorimetric method.
Assay [4] concerns the target T2, Procathepsin L. The experiment in a line: Inhibition of cathepsin L (unknown origin) assessed as ratio of Kinact to Ki using Z-Phe-Arg-AMC as substrate after 5 mins by fluorimetric method.
Target sequence in this assay (P07711 114-333 limits assumed): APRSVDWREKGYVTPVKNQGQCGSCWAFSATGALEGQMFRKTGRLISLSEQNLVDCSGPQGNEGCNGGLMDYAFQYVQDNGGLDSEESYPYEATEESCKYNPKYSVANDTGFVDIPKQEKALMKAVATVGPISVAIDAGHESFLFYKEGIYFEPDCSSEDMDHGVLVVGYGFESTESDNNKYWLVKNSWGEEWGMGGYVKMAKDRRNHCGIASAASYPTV
Assay [5] deals with T3, Ubiquitin carboxyl-terminal hydrolase 8 (Homo sapiens) (UniProt P40818).
T3 sequence (whole entry): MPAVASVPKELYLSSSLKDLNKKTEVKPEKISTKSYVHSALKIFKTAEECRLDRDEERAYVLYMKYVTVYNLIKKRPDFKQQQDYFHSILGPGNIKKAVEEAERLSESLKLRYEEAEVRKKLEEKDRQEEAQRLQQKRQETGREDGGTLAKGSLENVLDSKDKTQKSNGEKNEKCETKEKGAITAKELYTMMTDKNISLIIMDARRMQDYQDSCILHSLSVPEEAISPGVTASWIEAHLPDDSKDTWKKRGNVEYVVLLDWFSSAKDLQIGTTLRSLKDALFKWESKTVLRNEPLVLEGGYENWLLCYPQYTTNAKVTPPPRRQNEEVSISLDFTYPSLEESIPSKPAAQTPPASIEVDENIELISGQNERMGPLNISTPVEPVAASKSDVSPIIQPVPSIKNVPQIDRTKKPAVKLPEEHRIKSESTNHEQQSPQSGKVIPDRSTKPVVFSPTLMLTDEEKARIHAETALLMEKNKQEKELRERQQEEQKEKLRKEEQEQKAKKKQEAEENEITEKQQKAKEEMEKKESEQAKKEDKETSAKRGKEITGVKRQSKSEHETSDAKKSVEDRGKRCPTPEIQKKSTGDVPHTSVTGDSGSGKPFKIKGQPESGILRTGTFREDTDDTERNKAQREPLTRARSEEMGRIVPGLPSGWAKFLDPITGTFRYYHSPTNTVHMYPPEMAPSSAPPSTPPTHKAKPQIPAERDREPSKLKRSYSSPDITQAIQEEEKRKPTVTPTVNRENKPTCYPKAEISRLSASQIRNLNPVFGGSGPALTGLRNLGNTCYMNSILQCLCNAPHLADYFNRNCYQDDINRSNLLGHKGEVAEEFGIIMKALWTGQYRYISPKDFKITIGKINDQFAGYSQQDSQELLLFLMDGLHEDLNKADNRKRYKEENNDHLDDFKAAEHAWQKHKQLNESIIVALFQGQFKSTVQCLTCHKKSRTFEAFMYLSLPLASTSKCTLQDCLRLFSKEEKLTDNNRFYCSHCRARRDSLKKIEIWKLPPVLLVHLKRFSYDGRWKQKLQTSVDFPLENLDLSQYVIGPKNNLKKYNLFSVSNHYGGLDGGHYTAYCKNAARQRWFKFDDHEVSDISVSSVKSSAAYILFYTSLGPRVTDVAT
The experiment in a line: Inhibition of recombinant USP8 catalytic domain (unknown origin) using Ubiquitin-Lys-TAMRA as substrate preincubated for 60 mins followed by substrate addition and measured at 6 mins interval for 4 hrs by fluorescence assay.

For assay [6], the target named is T4, Calpain-1 catalytic subunit (Homo sapiens) (UniProt P07384).
T4 sequence (whole entry): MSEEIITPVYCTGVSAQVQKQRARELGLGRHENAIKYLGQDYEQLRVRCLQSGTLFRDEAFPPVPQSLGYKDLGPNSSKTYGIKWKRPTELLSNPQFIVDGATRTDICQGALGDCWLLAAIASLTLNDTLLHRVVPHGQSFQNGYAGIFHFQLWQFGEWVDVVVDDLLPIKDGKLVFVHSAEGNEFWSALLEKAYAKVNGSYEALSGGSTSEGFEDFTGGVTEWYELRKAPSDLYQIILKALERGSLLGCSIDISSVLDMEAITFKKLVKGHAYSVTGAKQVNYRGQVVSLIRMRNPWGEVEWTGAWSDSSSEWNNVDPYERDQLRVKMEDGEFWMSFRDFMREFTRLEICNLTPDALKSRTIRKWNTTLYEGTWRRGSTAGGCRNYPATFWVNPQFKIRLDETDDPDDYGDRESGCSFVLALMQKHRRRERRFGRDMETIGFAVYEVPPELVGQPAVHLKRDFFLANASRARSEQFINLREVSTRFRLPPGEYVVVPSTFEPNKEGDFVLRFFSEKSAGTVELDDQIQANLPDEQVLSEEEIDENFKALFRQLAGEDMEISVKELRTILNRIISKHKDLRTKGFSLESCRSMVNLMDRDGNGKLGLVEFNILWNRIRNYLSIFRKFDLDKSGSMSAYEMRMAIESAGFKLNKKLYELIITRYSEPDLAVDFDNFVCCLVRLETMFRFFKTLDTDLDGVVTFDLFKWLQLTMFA
The experiment in a line: Inhibition of human calpain1 using Suc-Leu-Tyr-AMC as substrate preincubated for 60 mins followed by substrate addition and measured at 1 min interval for 20 mins consecutively at every 15 mins for 2 hrs by fluorescence assay.

The target in assay [7] is T2, Procathepsin L. The experiment in a line: Competitive inhibition of human liver cathepsin L using Z-FR-AMC as substrate measured at 1 min interval for 20 mins followed by every 15 mins for 2 hrs by fluorescence assay.
Assay [8] addresses T3, Ubiquitin carboxyl-terminal hydrolase 8 (Homo sapiens). In words: Inhibition of recombinant USP8 catalytic domain (unknown origin) using Ubiquitin-Lys-TAMRA as substrate measured at 6 mins interval for 4 hrs by fluorescence assay.
Assay [9] addresses T2, Procathepsin L. In words: Inhibition of human liver cathepsin L assessed as ratio of Kinact to Ki using Z-FR-AMC as substrate measured at 1 min interval for 20 mins followed by every 15 mins for 2 hrs by fluorescence assay.
Target sequence in this assay (P07711 114-333 limits assumed): as the sequence (P07711 114-333 limits assumed) above
Assay [10] addresses T1, Cathepsin B. The experiment in a line: Inhibition of human liver cathepsin B using Z-Arg-Arg-AMC as substrate measured at 1 min interval for 20 mins followed by every 15 mins for 2 hrs by fluorescence assay.
Assay [11] deals with T2, Procathepsin L. In words: Irreversible inhibition of human liver cathepsin L at 50 uM using Z-FR-AMC as substrate preincubated for 3 hrs followed by compound washout measured by gel filtration assay. The essentials:
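Cathepsin L (10 nM) was preincubated with inhibitor (50 μM), then passed through a gel-filtration spin column to remove free compound. Flow-through aliquots were assayed for recovery of enzyme activity at several time points.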
For orientation: In gel filtration, larger molecules generally elute earlier.
Target sequence in this assay (P07711 114-333 limits assumed): as the sequence (P07711 114-333 limits assumed) above

For assay [12], the target named is T1, Cathepsin B. The experiment in a line: Inhibition of human liver cathepsin B using Z-Arg-Arg-AMC as substrate preincubated for 60 mins followed by substrate addition and measured at 1 min interval for 20 mins consecutively at every 15 mins for 2 hrs by fluorescence assay.
Assay [13] addresses T4, Calpain-1 catalytic subunit (Homo sapiens). In words: Inhibition of human calpain1 using Suc-Leu-Tyr-AMC as substrate measured at 1 min interval for 20 mins followed by every 15 mins for 2 hrs by fluorescence assay.
Assay [14] deals with T2, Procathepsin L. The experiment in a line: Inhibition of human liver cathepsin L using Z-FR-AMC as substrate measured at 1 min interval for 20 mins followed by every 15 mins for 2 hrs by fluorescence assay.

`O=C(N[C@H](/C=C/S(=O)(=O)c1ccccc1)CCc1ccccc1)[C@H](Cc1cc(I)c(O)c(I)c1)NC(=O)N1CCOCC1`: the Ki (commonly the equilibrium dissociation constant of an inhibitor or competing ligand from its target) in [1] amounted to 0.34 µM; in assay [3] it was 0.72 µM. Also, the values for the Kinact in assay [1] and in [3] were 0.36 s⁻¹ and 0.28 s⁻¹, respectively. The results for the Ratio in assay [2] and in [4] were 1.06e+06 M⁻¹ s⁻¹ and 389000 M⁻¹ s⁻¹, respectively.

Take `CS(=O)(=O)/C=C/CNC(=O)COc1ccc(Br)cc1Br`: the inhibition result in assay [5], in assay [6], in assay [8], in assay [10], in assay [12] and in assay [13] was “inactive” in each case. In [7], this compound returned a Ki of 59 µM. Further, the Kinact in [7] stood at 0.0003 s⁻¹. Also, the Ratio in assay [9] was determined as 5 M⁻¹ s⁻¹. Moreover, the inhibition result in [11] was “Active”.

`O=C(N[C@H](/C=C/S(=O)(=O)c1ccccc1)CCc1ccccc1)[C@H](Cc1ccccc1)NC(=O)N1CCOCC1`: the Ki in assay [1] came out at 11 µM; in assay [3] it was 1 µM. Also, the Kinact stood at 0.17 s⁻¹ in assay [1] and 0.24 s⁻¹ in [3]. The figures for the Ratio in assay [2] and in assay [4] were 15500 M⁻¹ s⁻¹ and 240000 M⁻¹ s⁻¹, respectively.

As for `C[C@@H](Oc1ccc(Br)cc1Br)C(=O)NC/C=C/S(C)(=O)=O`, in [14], the affinity corresponds to a Ki of 146 µM and the Kinact came to 0.0006 s⁻¹.
